{"source": "ChEMBL document CHEMBL4619723", "about": "“New CDK8 inhibitors as potential anti-leukemic agents - Design, synthesis and biological evaluation” (Bioorg Med Chem, 2020)", "key": {"[1]": {"biological_target": "Activin receptor type-1 (Homo sapiens) (UniProt Q04771)", "sequence (Q04771 whole entry, the tested form may be a part)": "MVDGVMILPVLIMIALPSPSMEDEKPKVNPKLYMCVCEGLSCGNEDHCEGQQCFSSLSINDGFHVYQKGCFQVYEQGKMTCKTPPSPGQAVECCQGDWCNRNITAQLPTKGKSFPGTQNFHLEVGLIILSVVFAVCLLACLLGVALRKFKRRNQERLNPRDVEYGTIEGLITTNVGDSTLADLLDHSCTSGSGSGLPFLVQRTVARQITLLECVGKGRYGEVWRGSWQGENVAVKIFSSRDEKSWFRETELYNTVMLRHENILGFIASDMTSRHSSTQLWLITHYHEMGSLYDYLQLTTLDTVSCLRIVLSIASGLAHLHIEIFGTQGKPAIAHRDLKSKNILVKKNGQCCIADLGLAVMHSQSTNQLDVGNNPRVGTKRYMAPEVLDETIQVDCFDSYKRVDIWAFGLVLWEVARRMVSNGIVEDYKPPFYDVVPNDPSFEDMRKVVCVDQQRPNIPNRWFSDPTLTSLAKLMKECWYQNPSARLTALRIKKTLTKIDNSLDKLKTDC", "assay": "Inhibition of biotinylated ligand binding to wild-type human ACVR1 (C188 to C509 residues) expressed in bacterial expression system at 50 nM measured after 1 hr by kinomescan assay relative to control", "procedure,_shortened": "(§1)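 Kinase-tagged T7 phage was grown in an E. coli BL21-derived host at 32 °C until lysis, and the lysate was clarified. Kinase was bound to streptavidin beads carrying a biotinylated ligand, with test compound at 50 nM (final DMSO), in binding buffer for 1 h at rt. Bound kinase was eluted and quantified by qPCR. Result is POC relative to the DMSO (100%) and control-compound (0%) references.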"}, "[2]": {"biological_target": "Phosphatidylinositol 5-phosphate 4-kinase type-2 beta (Homo sapiens) (UniProt P78356)", "assay": "Inhibition of biotinylated ligand binding to wild-type human full length PIP5K2B (M1 to T416 residues) expressed in bacterial expression system at 50 nM measured after 1 hr by kinomescan assay relative to control", "procedure,_shortened": "as §1"}, "[3]": {"assay": "Selectivity ratio of EC50 for rat H9c2 cells to EC50 for human OCI-AML3 cells", "type": "toxicity", "details": "H9c2 cells versus OCI-AML3 cells, read-out: Ratio EC50"}, "[4]": {"biological_target": "Serine/threonine-protein kinase PLK4 (Homo sapiens) (UniProt O00444)", "assay": "Inhibition of biotinylated ligand binding to wild-type human partial length PLK4 (M1 to S273 residues) expressed in mammalian expression system at 50 nM measured after 1 hr by kinomescan assay relative to control", "procedure,_shortened": "(§2)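 Competition binding: kinase was bound to streptavidin beads carrying a biotinylated ligand, with test compound at 50 nM, in 20% SeaBlock, 0.17x PBS, 0.05% Tween 20 and 6 mM DTT for 1 h at rt with shaking. After washing, kinase was eluted with 0.5 μM free ligand and quantified by qPCR. Result is POC relative to the DMSO (100%) and control-compound (0%) references.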"}, "[5]": {"biological_target": "Rho-associated protein kinase 1 (Homo sapiens) (UniProt Q13464)", "assay": "Inhibition of biotinylated ligand binding to wild-type human partial length ROCK1 (M1 to R415 residues) expressed in mammalian expression system at 50 nM measured after 1 hr by kinomescan assay relative to control", "procedure,_shortened": "as §2"}, "[6]": {"biological_target": "G protein-coupled receptor kinase 4 (Homo sapiens) (UniProt P32298)", "sequence (P32298 whole entry, looked up, the tested form may be a part)": "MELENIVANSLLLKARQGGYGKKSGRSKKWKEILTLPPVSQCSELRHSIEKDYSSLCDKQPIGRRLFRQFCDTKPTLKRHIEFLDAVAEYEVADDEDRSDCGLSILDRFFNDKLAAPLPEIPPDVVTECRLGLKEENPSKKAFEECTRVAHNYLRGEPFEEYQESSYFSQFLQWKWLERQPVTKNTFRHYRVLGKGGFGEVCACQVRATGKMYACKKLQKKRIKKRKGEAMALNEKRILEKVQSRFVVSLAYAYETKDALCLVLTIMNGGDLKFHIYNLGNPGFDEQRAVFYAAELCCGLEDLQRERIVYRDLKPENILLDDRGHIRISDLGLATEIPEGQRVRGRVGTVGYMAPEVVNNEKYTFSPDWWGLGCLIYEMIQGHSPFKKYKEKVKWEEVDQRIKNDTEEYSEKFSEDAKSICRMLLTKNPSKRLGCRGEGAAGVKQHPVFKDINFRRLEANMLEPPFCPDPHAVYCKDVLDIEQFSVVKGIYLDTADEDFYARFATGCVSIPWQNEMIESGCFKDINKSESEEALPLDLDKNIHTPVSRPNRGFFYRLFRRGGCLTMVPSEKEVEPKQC", "assay": "Inhibition of biotinylated ligand binding to wild-type human full length GRK4 (M1 to C578 residues) expressed in bacterial expression system at 50 nM measured after 1 hr by kinomescan assay relative to control", "procedure,_shortened": "as §1"}, "[7]": {"assay": "Selectivity ratio of EC50 for rat H9c2 cells to EC50 for human MV4-11 cells", "type": "toxicity", "details": "H9c2 cells versus MV4-11 cells, read-out: Ratio EC50"}, "[8]": {"biological_target": "Dual specificity protein kinase CLK4 (Homo sapiens) (UniProt Q9HAZ1)", "assay": "Inhibition of biotinylated ligand binding to wild-type human partial length CLK4 (R135 to K481 residues) expressed in bacterial expression system at 50 nM measured after 1 hr by kinomescan assay relative to control", "procedure,_shortened": "as §1"}, "[9]": {"biological_target": "Rho-associated protein kinase 2 (Homo sapiens) (UniProt O75116)", "sequence (O75116 whole entry, looked up, the tested form may be a part)": "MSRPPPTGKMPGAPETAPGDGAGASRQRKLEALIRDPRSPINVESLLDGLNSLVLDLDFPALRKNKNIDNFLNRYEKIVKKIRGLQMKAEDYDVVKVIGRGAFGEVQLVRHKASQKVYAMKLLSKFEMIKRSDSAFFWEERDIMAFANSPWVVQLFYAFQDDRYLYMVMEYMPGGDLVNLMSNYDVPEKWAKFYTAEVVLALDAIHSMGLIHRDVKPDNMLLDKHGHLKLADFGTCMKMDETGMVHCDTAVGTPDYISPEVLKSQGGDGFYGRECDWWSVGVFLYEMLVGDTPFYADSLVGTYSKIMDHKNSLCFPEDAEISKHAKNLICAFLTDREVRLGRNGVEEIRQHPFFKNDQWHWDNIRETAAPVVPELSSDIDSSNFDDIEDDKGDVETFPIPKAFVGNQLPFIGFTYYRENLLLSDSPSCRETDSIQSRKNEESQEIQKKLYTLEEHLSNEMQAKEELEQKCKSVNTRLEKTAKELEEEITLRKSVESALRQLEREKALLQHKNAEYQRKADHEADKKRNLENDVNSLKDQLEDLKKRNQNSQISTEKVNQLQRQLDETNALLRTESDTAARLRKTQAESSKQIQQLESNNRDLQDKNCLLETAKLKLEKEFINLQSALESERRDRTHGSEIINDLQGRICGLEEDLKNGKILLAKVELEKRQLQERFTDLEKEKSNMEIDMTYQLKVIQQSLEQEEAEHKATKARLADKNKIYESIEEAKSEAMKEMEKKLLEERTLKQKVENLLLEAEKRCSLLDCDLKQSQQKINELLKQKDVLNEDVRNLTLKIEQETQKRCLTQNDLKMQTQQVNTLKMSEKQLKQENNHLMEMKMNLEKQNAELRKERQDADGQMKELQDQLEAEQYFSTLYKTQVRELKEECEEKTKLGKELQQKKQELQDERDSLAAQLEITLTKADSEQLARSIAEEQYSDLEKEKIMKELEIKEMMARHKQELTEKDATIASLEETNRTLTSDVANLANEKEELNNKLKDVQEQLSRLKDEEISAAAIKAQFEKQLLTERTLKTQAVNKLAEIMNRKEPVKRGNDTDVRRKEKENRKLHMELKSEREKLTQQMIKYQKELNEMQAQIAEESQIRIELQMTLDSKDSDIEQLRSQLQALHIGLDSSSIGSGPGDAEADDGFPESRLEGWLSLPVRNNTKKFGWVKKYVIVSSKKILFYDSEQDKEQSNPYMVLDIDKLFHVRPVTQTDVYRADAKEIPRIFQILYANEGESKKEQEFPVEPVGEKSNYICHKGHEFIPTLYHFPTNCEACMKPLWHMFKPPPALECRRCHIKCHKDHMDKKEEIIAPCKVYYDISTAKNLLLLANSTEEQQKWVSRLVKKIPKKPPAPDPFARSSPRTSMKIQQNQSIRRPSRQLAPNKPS", "assay": "Inhibition of biotinylated ligand binding to wild-type human partial length ROCK2 (M1 to T431 residues) expressed in mammalian expression system at 50 nM measured after 1 hr by kinomescan assay relative to control", "procedure,_shortened": "as §2"}, "H9c2": {"test_system": "H9c2", "assay": "cells", "details": "Rattus norvegicus, H9c2, 48 h"}, "[10]": {"biological_target": "Cyclin-dependent kinase 7 (Homo sapiens) (UniProt P50613)", "assay": "Inhibition of biotinylated ligand binding to wild-type human full length CDK7 (M1 to L344 residues) expressed in mammalian expression system at 50 nM measured after 1 hr by kinomescan assay relative to control", "procedure,_shortened": "as §2"}, "[11]": {"assay": "Selectivity ratio of EC50 for rat NRK cells to EC50 for human MV4-11 cells", "type": "toxicity", "details": "NRK cells versus MV4-11 cells, read-out: Ratio EC50"}, "[12]": {"biological_target": "Cyclin-dependent kinase 8 (Homo sapiens, UniProt P49336)", "assay": "Inhibition of biotinylated ligand binding to wild-type human partial length CDK8 (M1 to T360 residues) expressed in Escherichia coli BL21 at 50 nM measured after 1 hr by kinomescan assay relative to control", "procedure,_shortened": "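T7 phage-tagged kinase lysates from E. coli BL21 were mixed with streptavidin beads carrying biotinylated ligand and 50 nM compound. Incubated 1 h at room temperature with shaking, washed, then eluted 30 min with 0.5 μM non-biotinylated ligand. Kinase was quantified by qPCR. POC = (test − positive)/(DMSO − positive) ×100, with a control compound as positive.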"}, "[13]": {"biological_target": "Serine/threonine-protein kinase LATS1 (Homo sapiens) (UniProt O95835)", "assay": "Inhibition of biotinylated ligand binding to wild-type human partial length LATS1 (Q678 to V1130 residues) expressed in bacterial expression system at 50 nM measured after 1 hr by kinomescan assay relative to control", "procedure,_shortened": "as §1"}, "[14]": {"biological_target": "Serine/threonine-protein kinase haspin (Homo sapiens) (UniProt Q8TF76)", "assay": "Inhibition of biotinylated ligand binding to wild-type human partial length HASPIN (I452 to K798 residues) expressed in mammalian expression system at 50 nM measured after 1 hr by kinomescan assay relative to control"}, "[15]": {"assay": "Selectivity ratio of EC50 for rat NRK cells to EC50 for human OCI-AML3 cells", "type": "toxicity", "details": "NRK cells versus OCI-AML3 cells, read-out: Ratio EC50"}, "[16]": {"biological_target": "Serine/threonine-protein kinase RIO1 (Homo sapiens) (UniProt Q9BRS2)", "sequence (Q9BRS2 whole entry, the tested form may be a part)": "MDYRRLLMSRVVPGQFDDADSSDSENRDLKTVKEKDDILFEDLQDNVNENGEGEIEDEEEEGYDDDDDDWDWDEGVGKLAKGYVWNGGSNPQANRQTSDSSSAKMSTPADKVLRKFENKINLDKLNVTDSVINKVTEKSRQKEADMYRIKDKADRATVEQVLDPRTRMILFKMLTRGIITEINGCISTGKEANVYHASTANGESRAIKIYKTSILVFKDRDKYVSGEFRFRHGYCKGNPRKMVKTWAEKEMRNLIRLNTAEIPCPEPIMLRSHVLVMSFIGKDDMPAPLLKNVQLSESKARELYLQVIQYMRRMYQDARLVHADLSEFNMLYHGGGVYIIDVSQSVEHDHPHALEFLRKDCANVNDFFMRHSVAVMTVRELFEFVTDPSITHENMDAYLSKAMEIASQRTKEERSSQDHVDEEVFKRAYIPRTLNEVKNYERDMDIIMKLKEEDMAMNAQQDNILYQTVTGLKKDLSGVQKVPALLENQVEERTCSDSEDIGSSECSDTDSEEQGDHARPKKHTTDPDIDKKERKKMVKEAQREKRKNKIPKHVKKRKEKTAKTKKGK", "assay": "Inhibition of biotinylated ligand binding to wild-type human full length RIOK1 (M1 to K568 residues) expressed in bacterial expression system at 50 nM measured after 1 hr by kinomescan assay relative to control", "procedure,_shortened": "as §1"}, "[17]": {"biological_target": "SRSF protein kinase 3 (Homo sapiens) (UniProt Q9UPE1)", "sequence (Q9UPE1 whole entry, the tested form may be a part)": "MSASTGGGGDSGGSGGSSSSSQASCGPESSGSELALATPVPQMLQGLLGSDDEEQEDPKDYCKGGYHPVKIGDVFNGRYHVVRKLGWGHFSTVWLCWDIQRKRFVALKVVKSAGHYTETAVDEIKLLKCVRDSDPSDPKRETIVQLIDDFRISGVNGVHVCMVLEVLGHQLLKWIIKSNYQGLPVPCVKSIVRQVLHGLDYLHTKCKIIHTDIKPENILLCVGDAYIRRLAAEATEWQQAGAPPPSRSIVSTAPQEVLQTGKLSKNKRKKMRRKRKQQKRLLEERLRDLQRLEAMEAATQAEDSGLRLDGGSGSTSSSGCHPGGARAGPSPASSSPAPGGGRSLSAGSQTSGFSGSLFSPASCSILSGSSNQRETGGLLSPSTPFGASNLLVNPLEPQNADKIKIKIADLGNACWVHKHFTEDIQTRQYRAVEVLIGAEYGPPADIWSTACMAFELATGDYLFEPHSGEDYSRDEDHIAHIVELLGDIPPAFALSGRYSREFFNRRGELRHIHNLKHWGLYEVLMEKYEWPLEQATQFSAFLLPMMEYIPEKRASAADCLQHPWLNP", "assay": "Inhibition of biotinylated ligand binding to wild-type human partial length SRPK3 (P41 to P567 residues) expressed in bacterial expression system at 50 nM measured after 1 hr by kinomescan assay relative to control", "procedure,_shortened": "as §1"}, "[18]": {"biological_target": "Vascular endothelial growth factor receptor 3 (Homo sapiens) (UniProt P35916)", "sequence (P35916 whole entry, the tested form may be a part)": "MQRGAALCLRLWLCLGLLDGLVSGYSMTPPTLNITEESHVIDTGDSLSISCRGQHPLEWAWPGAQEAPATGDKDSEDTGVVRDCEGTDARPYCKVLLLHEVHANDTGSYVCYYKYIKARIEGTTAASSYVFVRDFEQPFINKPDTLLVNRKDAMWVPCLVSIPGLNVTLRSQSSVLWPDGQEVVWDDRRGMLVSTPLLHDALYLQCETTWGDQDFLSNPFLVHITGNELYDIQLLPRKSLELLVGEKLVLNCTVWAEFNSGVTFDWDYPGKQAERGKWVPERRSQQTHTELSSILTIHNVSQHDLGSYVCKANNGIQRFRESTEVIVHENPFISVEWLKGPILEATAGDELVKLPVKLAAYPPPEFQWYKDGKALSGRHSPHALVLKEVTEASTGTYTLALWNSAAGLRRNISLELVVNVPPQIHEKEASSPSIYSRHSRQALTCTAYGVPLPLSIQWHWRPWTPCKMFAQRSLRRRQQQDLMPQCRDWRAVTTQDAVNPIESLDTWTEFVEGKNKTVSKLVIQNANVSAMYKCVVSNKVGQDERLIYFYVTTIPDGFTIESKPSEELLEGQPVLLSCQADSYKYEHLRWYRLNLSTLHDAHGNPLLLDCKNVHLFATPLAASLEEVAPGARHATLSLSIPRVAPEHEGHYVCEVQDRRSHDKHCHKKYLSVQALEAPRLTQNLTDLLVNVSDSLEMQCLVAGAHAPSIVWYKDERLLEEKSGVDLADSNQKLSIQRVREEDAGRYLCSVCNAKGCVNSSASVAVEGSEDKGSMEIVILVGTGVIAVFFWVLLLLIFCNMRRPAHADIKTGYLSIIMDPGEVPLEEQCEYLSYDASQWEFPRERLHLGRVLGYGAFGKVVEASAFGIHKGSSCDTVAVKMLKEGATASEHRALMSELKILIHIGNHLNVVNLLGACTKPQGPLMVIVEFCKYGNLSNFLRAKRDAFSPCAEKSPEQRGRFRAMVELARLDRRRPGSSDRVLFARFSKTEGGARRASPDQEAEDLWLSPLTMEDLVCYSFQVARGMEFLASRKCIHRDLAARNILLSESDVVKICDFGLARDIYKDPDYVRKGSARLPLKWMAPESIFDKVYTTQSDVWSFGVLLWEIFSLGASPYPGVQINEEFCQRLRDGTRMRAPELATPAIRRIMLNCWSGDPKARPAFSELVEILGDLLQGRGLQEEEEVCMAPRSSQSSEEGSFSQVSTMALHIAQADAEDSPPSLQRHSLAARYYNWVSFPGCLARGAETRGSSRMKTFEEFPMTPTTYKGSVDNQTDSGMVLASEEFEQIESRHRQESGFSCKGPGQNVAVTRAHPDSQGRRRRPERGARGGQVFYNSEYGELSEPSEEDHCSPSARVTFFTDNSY", "assay": "Inhibition of biotinylated ligand binding to wild-type human partial length FLT4 (E821 to E1196 residues) expressed in bacterial expression system at 50 nM measured after 1 hr by kinomescan assay relative to control", "procedure,_shortened": "as §1"}, "OCI-AML-3": {"test_system": "OCI-AML-3", "assay": "cells", "details": "Homo sapiens, OCI-AML-3, 48 h"}, "[19]": {"biological_target": "Non-receptor tyrosine-protein kinase TNK1 (Homo sapiens) (UniProt Q13470)", "assay": "Inhibition of biotinylated ligand binding to wild-type human full length TNK1 (M1 to P661 residues) expressed in bacterial expression system at 50 nM measured after 1 hr by kinomescan assay relative to control", "procedure,_shortened": "as §1"}, "[20]": {"biological_target": "Interleukin-1 receptor-associated kinase 3 (Homo sapiens) (UniProt Q9Y616)", "assay": "Inhibition of biotinylated ligand binding to wild-type human partial length IRAK3 (V147 to E596 residues) expressed in bacterial expression system at 50 nM measured after 1 hr by kinomescan assay relative to control", "procedure,_shortened": "as §1"}, "[21]": {"biological_target": "High affinity nerve growth factor receptor (Homo sapiens) (UniProt P04629)", "assay": "Inhibition of biotinylated ligand binding to wild-type human partial length TRKA (G475 to G790 residues) expressed in mammalian expression system at 50 nM measured after 1 hr by kinomescan assay relative to control", "procedure,_shortened": "as §2"}}, "note": "pEC50: −log10 of the molar value."}
{"compound": "CN(C)[C@@H]1CC[C@@]2(C)[C@@H](CC[C@@H]3[C@@H]2CC[C@]2(C)C(c4cccc5cnccc45)=CC[C@@H]32)C1", "values": [{"measurement": "inhibition", "setting": "[1]", "result": "> 80", "unit": "%"}, {"measurement": "inhibition", "setting": "[2]", "result": "> 80", "unit": "%"}, {"measurement": "selectivity ratio", "setting": "[3]", "result": "3 to 4"}, {"measurement": "inhibition", "setting": "[4]", "result": "> 80", "unit": "%"}, {"measurement": "inhibition", "setting": "[5]", "result": "> 80", "unit": "%"}, {"measurement": "inhibition", "setting": "[6]", "result": "> 80", "unit": "%"}, {"measurement": "selectivity ratio", "setting": "[7]", "result": "3 to 4"}, {"measurement": "inhibition", "setting": "[8]", "result": "> 80", "unit": "%"}, {"measurement": "inhibition", "setting": "[9]", "result": "> 80", "unit": "%"}, {"measurement": "pEC50", "setting": "H9c2", "result": "4.60 to 4.90"}, {"measurement": "inhibition", "setting": "[10]", "result": "> 80", "unit": "%"}, {"measurement": "selectivity ratio", "setting": "[11]", "result": "3 to 4"}, {"measurement": "inhibition", "setting": "[12]", "result": "> 80", "unit": "%"}, {"measurement": "inhibition", "setting": "[13]", "result": "> 80", "unit": "%"}, {"measurement": "inhibition", "setting": "[14]", "result": "> 80", "unit": "%"}, {"measurement": "selectivity ratio", "setting": "[15]", "result": "3 to 4"}, {"measurement": "inhibition", "setting": "[16]", "result": "> 80", "unit": "%"}, {"measurement": "inhibition", "setting": "[17]", "result": "> 80", "unit": "%"}, {"measurement": "inhibition", "setting": "[18]", "result": "> 80", "unit": "%"}, {"measurement": "pEC50", "setting": "OCI-AML-3", "result": 5.32}, {"measurement": "inhibition", "setting": "[19]", "result": "> 80", "unit": "%"}, {"measurement": "inhibition", "setting": "[20]", "result": "> 80", "unit": "%"}, {"measurement": "inhibition", "setting": "[21]", "result": "> 80", "unit": "%"}]}
